Screens (PubChem)
An excerpt weighted towards active compounds, which were near 1.4% of everything screened.
ZTA DNA inh – ZTA (EBV) inhibition in EBNA-1 counter-screen; inhibition, % at 11 µM; hit rate 0.15% among 320,000; ZTA-DNA binding, fluorescence polarization; P03206; AID 2234; in the data active means inhibition above about 33%
Target sequence (P03206 whole entry, looked up): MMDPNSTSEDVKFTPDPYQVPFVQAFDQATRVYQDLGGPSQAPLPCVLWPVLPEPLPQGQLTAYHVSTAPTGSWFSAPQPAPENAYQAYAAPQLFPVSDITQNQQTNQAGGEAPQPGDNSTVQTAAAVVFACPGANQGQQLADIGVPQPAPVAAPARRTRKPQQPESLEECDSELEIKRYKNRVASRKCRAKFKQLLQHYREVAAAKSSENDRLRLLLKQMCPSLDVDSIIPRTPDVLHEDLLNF
EBNA-1 inh – blocks EBNA-1 binding to DNA. EBNA-1 DNA binding, fluorescence polarization. inhibition, % at 14.8 µM. hit rate 0.34% among 300,000. AID 1950; in the data active means inhibition above about 28%
HCV NS3 hel inh – inhibitors of Hepatitis C virus NS3 helicase; inhibition, % at 10.9 µM; AID 1800; hit rate 0.56% among 290,000; NS3 helicase DNA unwinding, Cy5 molecular beacon fluorescence;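 active means inhibition above the mean of all tested compounds plus 3 SD, set per campaign, cut at about 35% in these data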;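 further: 0% = DMSO wells and 100% = thioflavine S control wells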
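Assay system – hepatitis C virus NS3 helicase domain fragment enzyme · Buffer or medium – MOPS pH 6.5, MgCl2, DTT, Tween20, BSA · Reagent – Cy5/quencher beacon DNA duplex and ATP to start · Compound – single 10.9 µM dose · Timing – 1 h at 25 °C · Technique – Cy5 beacon fluorescence read at start and 1 h · Measure – % inhibition of unwinding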
HCV core dimer – HCV core protein dimerization inhibition | hit rate 0.33% among 300,000 | TR-FRET GST/Flag-core106 dimerization, 1536-well | inhibition, % at 5 µM;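 active means inhibition above the mean of all tested compounds plus 3 SD, set per screening campaign, cut at about 45% in these data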
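System: GST/Flag-tagged HCV core106 proteins. Incubation: compound-protein-antibody incubation 4 h at 22.5 °C. Technique: HTRF with 340 nm excitation, 617/671 nm emission. Medium: KF-containing HEPES buffer, pH 7.45, DTT, CHAPS, BSA. Read-out: inhibition (%) from 671 over 617 nm ratio. Also added: Eu(K)-anti-GST 90 ng/mL plus XL665-anti-Flag 1 µg/mL.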
UBC9 SUMO inh – SUMOylation inhibition | P63279 | HTRF SUMOylation assay, SAE1/SAE2 + UBC9, in vitro | inhibition, % at 35 µM | hit rate 0.36% among 290,000; in the data active means inhibition above about 50%, passing the limit was not always enough
Target sequence (P63279 whole entry, looked up): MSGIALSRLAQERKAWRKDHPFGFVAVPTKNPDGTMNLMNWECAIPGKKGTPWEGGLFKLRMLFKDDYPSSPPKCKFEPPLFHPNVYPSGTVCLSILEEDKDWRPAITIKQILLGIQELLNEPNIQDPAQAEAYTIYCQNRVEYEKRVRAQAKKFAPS
Active calls of the source: *; . = not tested or not shown.

SMILES	ZTA DNA inh	EBNA-1 inh	HCV NS3 hel inh	HCV core dimer	UBC9 SUMO inh
C/C(=N\Nc1nc(-c2ccc(C)cc2C)cs1)c1cc2ccccc2oc1=O	5	2	7	51*	-1
COc1ccc(Nc2nc3ccccc3n3nnnc23)cc1	-1	5	2	3	26
COc1cccc(NC(=S)Nc2cc(C)cc(C)n2)c1	-5	-4	-3	86*	15
CC(=O)Nc1ccc(NC(=O)C(C)OC(=O)CNS(=O)(=O)/C=C/c2ccc(C)cc2)cc1 (stereo not drawn)	22	5	.	-1	.
CCOC(=O)c1sc2nc(-c3ccco3)c3c(c2c1N)CC(C)(C)OC3	-8	-7	.	40	-4
COc1ccccc1/C=C1/SC(=O)N(CCC(=O)Nc2ccc(S(=O)(=O)Nc3nccs3)cc2)C1=O	18	27	-28	28	59*
CC(C)Cc1nnc(NC(=O)Cc2cccs2)s1	-2	5	31	67*	12
CCOc1ccccc1Oc1c(C)oc2c(CN3CCN(C)CC3)c(O)ccc2c1=O	18	5	-5	5	50*
Cc1cc(C)n2c(Nc3ccc4c(c3)OCCO4)c(-c3ccc(C)o3)nc2n1	0	6	2	-11	3
Cc1c(NC(=O)CSc2nc(N)cc(N)n2)c(=O)n(-c2ccccc2)n1C	-9	.	.	.	.
CCN(CC)c1ccc(N=Cc2ccc(N(CC)CC)cc2O)cc1	192*	129*	35	-3	-14
Nc1cccc2nsnc12	8	2	4	1	88*
Nc1ccc2oc(-c3cccc4ccccc34)nc2c1	-7	18	-4	-16	33
O=C(Nc1ccc(C(=O)NCCCN2CCN(c3ccc(F)cc3)CC2)cc1)C1=CSCCO1	-2	11	-20	9	2
COc1ccc(-c2cc3nc4ccccc4n3c(N)c2C#N)cc1	-5	1	4	7	57*
Cc1cc(N2Cc3ccccc3C2)ccc1C=O	-9	3	1	48*	8
N#C/C(=C(/O)COC(=O)c1ccc2c(c1)OCCO2)c1nc2ccccc2[nH]1	9	9	0	58*	-20
C/C=C/C=C/C(=O)N1CC2(CC(c3cccc(NC(=O)/C=C/C)c3)=NO2)C[C@@H]1C(N)=O (stereo partly drawn)	-6	5	.	47*	15
Cc1ccc(C2=NS(=O)(=O)N(C)C(C(=O)NCc3ccccc3)=C2)cc1	1	-20	-4	7	-8
CN(C)C=Nc1ccc(Cl)c(Cl)c1	15	17	-3	2	43
CCOc1cccc2cc(-c3nnc(NCc4ccco4)s3)c(=O)oc12	-2	8	15	31	61*
CCOC(=O)C1(CC2CC2)CCN(C(=O)c2cc(OC)nc3ccccc23)CC1	34*	29*	-7	8	14
CC(C)(C)NC(=O)CSc1nc(O)cc(=O)n1-c1ccccc1F	-1	5	6	-5	16
O=Cc1ccc(N2Cc3ccccc3C2)cc1	-11	3	-6	39	-4
O=C(COc1ccc(Cl)cc1Cl)NC(=S)Nc1ccccc1C(=O)O	5	-13	25	17	16
SMILES	ZTA DNA inh	EBNA-1 inh	HCV NS3 hel inh	HCV core dimer	UBC9 SUMO inh
Cc1ccc(CNC(=O)/C(C#N)=C\c2ccc(N(C)C)cc2)cc1	-4	-6	-13	0	54*
Cc1ccc2c(c1C)NC(C(=O)O)C1CC=CC21 (stereo not drawn)	5	10	.	71*	58*
CC1(C)Cc2c(C#N)c(NCc3ccco3)nc(-c3ccco3)c2CO1	-1	-1	20	52*	26
O=c1cc(-c2ccc(O)c(O)c2)oc2cc(O)cc(O)c12	10	-5	.	-6	-6
C=CCn1c(SCc2cc(=O)n3ccsc3n2)nnc1C1CCCCC1	-3	3	15	69*	24
CN(CC(=O)Nc1ccc(F)cc1)C(=O)c1cc(-c2ccco2)nc2ccccc12	0	0	.	50*	.
COc1cc(/C=C2\S/C(=N/S(=O)(=O)c3ccc(C)cc3)NC2=O)c([N+](=O)[O-])cc1OC	21	9	2	-2	30
CC(C)N1CCC2(CC1)C(C#N)=C(N)NC(S)=C2C#N	-1	3	3	-12	52*
Cc1nnc(SCC(=O)NNC(=O)c2ccc(Cl)cc2)s1	-10	6	-10	-15	12
CNc1c(NS(=O)(=O)c2cc(OC)ccc2OC)c(=O)oc2ccccc12	-15	-14	30	0	5
FC(F)(F)c1cnc(Sc2nnc(-c3cccs3)n2CC2CCCO2)c(Cl)c1 (stereo not drawn)	3	-1	4	4	3
COc1ccc(Br)cc1/C=c1\sc2nc(-c3ccco3)nn2c1=O	5	8	.	57*	52*
CCN(C(=O)COC(=O)CC1CCCCC1)c1c(N)n(Cc2ccccc2)c(=O)[nH]c1=O	-5	.	.	.	.
COc1ccc(Nc2cc(C(=O)NCCCOC(C)C)c3ccccc3n2)c(OC)c1	-1	-10	-24	3	-5
CCc1nn(CC(=O)NC(C)CCc2ccccc2)c(=O)c2cc3cc(F)ccc3n12 (stereo not drawn)	-11	0	-9	15	51*
CCOc1cc(/C=C2\C(=O)N(c3cccc(C(=O)O)c3)N=C2C(F)(F)F)ccc1OCC(=O)Nc1ccccc1OC	21	12	4	31	73*
O=C(CC1Nc2cccc3cccc(c23)NC1=O)Nc1ccc(F)cc1 (stereo not drawn)	12	-14	23	-14	68*
COc1ccc(C(CNC(=O)c2ccc(-c3nc4ccccc4s3)o2)N2CCCC2)cc1 (stereo not drawn)	3	.	.	.	.
CSc1ncc(CN2CCCC(C(=O)Nc3ccc(-c4ccco4)cc3)C2)cn1 (stereo not drawn)	-7	-8	-11	57*	-3
O=C(Nc1nc(-c2ccco2)c(-c2ccco2)s1)c1c(F)cccc1Cl	16	.	.	.	.
CC(OC(=O)CC1CCCCC1)C(=O)Nc1cccc(C#N)c1 (stereo not drawn)	-12	-19	.	2	.
COc1ccc(N2CSC3=C(C#N)C(c4cc(OC)c(OC)cc4OC)CC(=O)N3C2)c(OC)c1 (stereo not drawn)	1	-6	66*	9	18
COc1ccc(C(=O)/C=C/c2cc(C(=O)O)cc3c2OCOC3)c(O)c1	2	-5	7	2	13
CCOC(=O)C1=C(C)NC(C)=C(C(=O)OCC)C1c1cccs1	1	-5	-14	-9	-2
N#C/C(=C\c1ccco1)c1nc2ccccc2s1	3	2	7	-8	22
Cc1cc(/C=C2\SC(=O)N(C)C2=O)c(C)n1-c1ccc(O)cc1	3	-8	11	16	74*
N#Cc1c(NC(=O)CSc2ncnc3sccc23)oc(-c2ccco2)c1-c1ccco1	15	-5	26	50*	.
